# HCT116 PTEN-null: growth suppressors of cells with PTEN tumor suppressor deletion; viability, % at 10 µM; 140,000 compounds, 1.2% hits; HCT116 PTEN-null viability, CellTiter-Glo, 60 h; stronger effect = lower value;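 active means viability at or below a set limit, 4 SD under the median of all tested compounds, cut at about 3.7% in these data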;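 further: PTEN knockout HCT116 line with beta catenin targeted HCT116 as companion control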
# Autophagy mod: autophagy modulation, high-content screen; MEF GFP-LC3 puncta imaging; test concentration mostly 10 µM; calls only at 10 µM (by protocol); 190,000 compounds, 0.98% hits; AID 463193;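 active means percentage of spot-positive cells more than 3 SD above its plate mean, without a fluorescence outlier flag or 80% toxicity; inconclusive means no clear call, values can overlap the other calls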;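 further: spot-positive cell cutoff set from DMSO-treated cells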
# bCat KO growth: beta-catenin-lacking colon tumor cell growth suppression; HCT116 beta-catenin knockout viability, CellTiter-Glo, 60 h; stronger effect = lower value; viability, % at 10 µM; 140,000 compounds, 1.5% hits;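 active means viability at or under a set limit, the compound median less 4 SD, cut at about 6% in these data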;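 further: 0% = Hyamine 1622 control at 20 µM and 100% = untreated cell control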
# sdo1 growth: sdo1-depleted yeast growth rescue | S. cerevisiae sdo1-depleted JHY4D growth rescue, OD600 30 h; stronger effect = higher value; pdr5 snq2 efflux-pump mutant strain | z-score at 10 µM | 140,000 compounds, 0.21% hits;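 active means z-score above 3 at both the 24 hr and the 30 hr optical density reads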;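 further: z-score against mean and SD of all compound wells on the same plate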
# Dynein transport: dynein cargo transport inhibition. 3617.4 mouse cells, GR-EGFP nuclear translocation imaging; test concentration mostly 20 µM; stimulated with dexamethasone, 1 µM; stronger effect = lower value. z-score, hits read low. 220,000 compounds, 0.47% hits. AID 1381;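 active means plate z-score of nuclear minus cytoplasmic receptor signal below a set negative limit, without overly bright fluorescence or cell loss, cut at about -3.5 in these data, passing the limit was not always enough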;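 further: z-score of nuclear minus cytoplasmic ring GR-EGFP intensity difference per well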
#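 medium = tetracycline-free induction medium containing charcoal-stripped FBS | also added = 1.0 µM final dexamethasone stimulus | schedule = 48 h induction, 1 h compound, 30 min dex at 37 °C | technique = fixed, Hoechst-stained cells imaged at 10x for EGFP | measure = GR-EGFP nuclear translocation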
# An asterisk follows results filed as active; i = inactive; u = inconclusive; x = not tested or not shown; + = active, no number; [ ] = another dose, or the depositor's remark. An excerpt weighted towards active compounds, which were near 2.2% of everything screened.
SMILES,HCT116 PTEN-null,Autophagy mod,bCat KO growth,sdo1 growth,Dynein transport
O=C(Nc1cccc(S(=O)(=O)N2CCCCC2)c1)c1c2c(nc3ccccc13)CCN(Cc1ccccc1)C2,68,+,68,-0.32,-1.1
CC(=O)c1ccc(N2CCN(C(=O)c3cccc(Oc4ccccc4)c3)CC2)cc1,x,+,x,x,0.0025
O=[N+]([O-])c1cc(-c2nnc(-c3ccccc3)o2)ccc1Oc1ccc(Cl)cc1,83,i,82,-0.37,-0.27
COc1ccc(-c2c(C)nn3c(-c4ccccc4)cc(C)nc23)cc1,x,i,x,x,0.72
COc1ccccc1/C=C/C(=O)c1cc(Br)ccc1OC(=O)c1ccco1,x,i,x,x,-5.3*
COC(=O)c1sccc1NC(=O)COc1ccccc1Cl,78,i,85,-0.89,2.7
CCN(CC)C(=O)c1ccc(Oc2ccc([N+](=O)[O-])cc2Cl)cc1,x,i,x,x,0.23
COCC1=C(C(=O)OC)C(c2cccs2)n2ncnc2N1 (centres undefined),x,x,x,x,1.1
CCCn1c(/C=N/Nc2nc3ccccc3[nH]2)nc2ccccc21,3.0*,i,3.6*,-1.2,-0.67
Cc1ccc(NC(=O)c2ccc(C(C)(C)C)cc2)cc1-n1cnnn1,x,i,x,x,-0.072
c1ccc(CN2CCC(Nc3nc(-c4cccs4)nc4ccccc34)CC2)cc1,x,+,x,x,1.1
Cc1c(C(=O)OC2CCCC2)[nH]c2c1C(=O)CC(c1ccco1)C2 (centres undefined),12,+,10,-0.7,-0.72
Cc1ccc(C)c2[nH]c(=O)c(CN(CCN3CCCC3)C(=O)Nc3cccc(Cl)c3)cc12,1.8*,+,3.0*,-1.2,-2.3
CCC(=O)Nc1ccc(C(=O)N/N=C/c2cc(Br)c(OC)cc2OC)cc1,95,i,93,0.5,-0.79
Cc1ccc(C)c(NC(=S)c2ccccn2)c1,3.8*,i,2.7*,-0.83,-0.56
OCc1cn(-c2ccccc2)nc1-c1ccc(-c2nn(-c3ccccc3)cc2CO)cc1,94,i,89,-0.98,0.43
O=C(O)c1cccc(NC2=C(Cl)C(=O)c3ccccc3C2=O)c1,x,i,x,x,-0.5
COc1cc(NCCCCCCCN)c2ncccc2c1,2.3*,i,1.7*,0.82,6.3
Cc1noc(C)c1COC(=O)c1cc2c3ccccc3n(C)c2s1,72,x,66,-1.2,-0.67
CSc1ccccc1C(=O)Nc1cccc(C(C)O)c1 (centres undefined),103,i,95,-1.2,2.4
CCCCOc1ccc2ccccc2c1C=O,79,+,83,-1.4,0.6
O=C(CSc1nc2ccccc2s1)CSc1nc2ccccc2s1,97,i,86,-1.4,-0.29
Cc1cc(C)c(S(=O)(=O)/N=C2/C=C(Sc3ncn[nH]3)C(=O)c3ccccc32)cc1C,5,i,3.1*,-0.82,-6.6*
Cc1nn(C)c(C(=O)NNC(=S)NCC(C)C)c1Cl,100,i,105,0.56,-0.72
COC(=O)NCC(c1ccco1)N1CCN(c2ccccc2)CC1 (centres undefined),x,i,x,x,0.54
SMILES,HCT116 PTEN-null,Autophagy mod,bCat KO growth,sdo1 growth,Dynein transport
CCC1CCCCN1S(=O)(=O)c1ccc(NC(=O)c2cccs2)cc1 (centres undefined),65,i,65,-2.3,-0.34
C/C(=N/NC(=O)c1cccs1)c1ccc(NC(=O)COc2ccc(Cl)cc2Cl)cc1,2.0*,+,4.3*,-0.47,-0.78
Cn1cc([N+](=O)[O-])c(C(=O)Nc2ccc(-c3nc4ccccc4[nH]3)cc2)n1,42,i,61,-0.74,-0.64
Cc1ccc(N=C2SC(C(=O)NCCc3ccccc3)CC(=O)N2C)cc1C (centres undefined),x,i,x,x,-1.5
COc1cc(/C=N/NC(N)=O)ccc1OCC(=O)Nc1cc(C)c(C)cc1Br,x,+,x,x,-0.16
O=C(Cc1ccc(Cl)cc1)Nc1ccc(NC(=O)c2cccs2)cc1,x,+,x,x,1.9
CCCCCCn1c(CN2CCCCC2C)nc2c1c(=O)n(C)c(=O)n2C (centres undefined),10,i,6.0*,-0.24,-0.28
Cc1cccc(NC(=O)c2ccc(NCCc3ccccc3)c([N+](=O)[O-])c2)c1,80,+,84,0.16,-1.5
Cc1ccc(NC(=O)CSc2nc3ccccc3c(=O)n2CCCN2CCCCC2)cc1C,2.1*,+,1.9*,-0.05,-1.5
CCCCNc1nnc(SCC(=O)c2c[nH]c3ccccc23)s1,100,i,97,-0.86,-0.43
O=[N+]([O-])c1ncn(Cc2c(Cl)cccc2Cl)n1,86,i,92,1.5,-0.79
C=CCn1c(SCC(=O)c2[nH]c(C)c(C(=O)OCC)c2C)nc2scc(-c3ccccc3)c2c1=O,1.3*,i,2.0*,-0.12,-0.44
CN(C)CCCN(C(=O)c1ccc2c(c1)CCCC2)c1nc2ccc(F)cc2s1,2.7*,i,8,-1.5,-0.19
Cc1ccc(-c2nn(-c3ccccc3)cc2CSC(=N)N)cc1,1.0*,i,1.1*,-0.55,0.85
CCc1cc(=O)oc2cc3occ(-c4ccc(OC)c(F)c4)c3cc12,2.7*,+,4.2*,-0.01,-0.69
C=CCOc1ccccc1CNCCNC(=O)c1nonc1N,x,+,x,x,-0.68
CC(C)(C)c1cc(CCC(=O)NN)cc(C(C)(C)C)c1O,x,i,x,x,-0.96
O=C(Cc1ccc([N+](=O)[O-])cc1)N/N=C/c1ccc([N+](=O)[O-])o1,x,i,x,x,-1.4
COc1ccccc1NC(=O)/C(C#N)=C/C=C/c1ccco1,23,+,25,-0.66,-1.1
Cn1cc([N+](=O)[O-])c(C(=O)Nc2cc(Oc3cccnc3)cc([N+](=O)[O-])c2)n1,0.3*,i,1.6*,0.22,-2.9
CC(=O)NC(C)C(=O)OCC(=O)c1ccc(-c2ccccc2)cc1 (centres undefined),x,+,x,x,0.16
N/C(=N\OC(=O)Oc1ccccc1)c1cccc([N+](=O)[O-])c1,97,i,98,-0.12,-0.057
Cc1ccc(C(NC(=O)NC(C)c2ccccc2)C(Cl)(Cl)Cl)cc1F (centres undefined),3.4*,i,6.1*,-0.09,-0.0006
CC1CCC(C(C)C)C(OC(=O)Cn2c(-c3ccc(F)cc3)[n+](C)c3ccccc32)C1 (centres undefined),1.5*,i,2.0*,1.5,-0.22
Cn1cccc1Cc1nnc(SCC(=O)Nc2nc3ccccc3s2)n1CCc1ccccc1,75,+,90,-0.76,2.3
SMILES,HCT116 PTEN-null,Autophagy mod,bCat KO growth,sdo1 growth,Dynein transport
O=C(CNc1cccc2ccccc12)N/N=C/c1ccc([N+](=O)[O-])o1,5,i,4.7*,-1.2,-0.19
CCC(=O)Nc1cccc(C(=O)/C=C/c2cccs2)c1,x,i,x,x,-1.8
O=C(CN1CCCCC1)Nc1cccc(Br)c1,104,i,97,1.1,0.94
Cn1ncc(N=Cc2ccc([N+](=O)[O-])cc2)c1C(=O)N1CCOCC1,99,i,93,-0.73,-0.085
Cc1cc(C)c2c(-n3cccc3)nn(CC#N)c2n1,109,i,99,0.54,-1.2
COc1cc(C2C(C#N)=C(N)N(c3ccc(F)cc3)C3=C2S(=O)(=O)CC3)ccc1O (centres undefined),x,i,x,x,0.0033
